Calls of active or inactive are those of the source. The rule behind the calls is not given here.
Legend:
Format in all cases: cell-based
[1] = molecular target: T1, Inhibitor of nuclear factor kappa-B kinase subunit beta (Mus musculus) (UniProt O88351); assay: Inhibition of IKKbeta in C57BL/6 mouse BMDM cells assessed as inhibition of LPS-induced IkappaBalpha phosphorylation at 50 uM up to 90 mins by Western blot analysis
T1 sequence (whole entry): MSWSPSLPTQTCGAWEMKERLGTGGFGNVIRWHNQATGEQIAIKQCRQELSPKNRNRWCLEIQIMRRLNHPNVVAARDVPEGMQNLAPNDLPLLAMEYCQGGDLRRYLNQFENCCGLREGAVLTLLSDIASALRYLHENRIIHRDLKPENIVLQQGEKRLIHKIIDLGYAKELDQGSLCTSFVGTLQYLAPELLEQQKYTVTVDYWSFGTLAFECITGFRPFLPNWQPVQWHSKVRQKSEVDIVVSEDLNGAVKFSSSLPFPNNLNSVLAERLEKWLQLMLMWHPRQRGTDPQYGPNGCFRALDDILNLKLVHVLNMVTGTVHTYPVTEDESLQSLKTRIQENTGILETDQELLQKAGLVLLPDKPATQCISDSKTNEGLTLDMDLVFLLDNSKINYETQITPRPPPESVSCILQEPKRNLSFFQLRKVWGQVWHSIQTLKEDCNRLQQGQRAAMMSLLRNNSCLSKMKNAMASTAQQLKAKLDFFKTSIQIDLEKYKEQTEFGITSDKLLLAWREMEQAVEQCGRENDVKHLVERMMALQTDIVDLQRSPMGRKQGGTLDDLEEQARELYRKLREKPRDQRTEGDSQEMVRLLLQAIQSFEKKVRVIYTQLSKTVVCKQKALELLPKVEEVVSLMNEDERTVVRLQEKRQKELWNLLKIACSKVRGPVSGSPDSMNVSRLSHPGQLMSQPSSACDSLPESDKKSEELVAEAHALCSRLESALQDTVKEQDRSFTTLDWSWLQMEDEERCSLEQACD

[2] = molecular target: Toll-like receptor 4 (Homo sapiens) (UniProt O00206); assay: Inhibition of MyD88 recruitment to TLR4 cytoplasmic domain expressed in CHO cells at 25 to 50 uM incubated for 30 mins prior to CCf2/AM loading measured after 1 hr by beta-lactamase complementation assay
Outline: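 CHO cells co-expressing TLR4- and MyD88-β-lactamase fragment fusions, or empty-vector controls, were plated for 24 h and then treated 30 min with compound at 25 or 50 μM. Cells were loaded with 1 μM CCF2/AM for 1 h at room temperature and imaged by fluorescence microscopy (405 nm excitation, 435 nm long-pass emission). Read-out: percent of blue (β-lactamase-positive) cells.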

[3] = molecular target: T1, Inhibitor of nuclear factor kappa-B kinase subunit beta (Mus musculus); assay: Inhibition of IKKbeta in C57BL/6 mouse BMDM cells assessed as inhibition of TNFalpha-induced IkappaBalpha phosphorylation at 50 uM up to 90 mins by Western blot analysis
[4] = molecular target: T1, Inhibitor of nuclear factor kappa-B kinase subunit beta (Mus musculus); assay: Inhibition of IKKbeta in C57BL/6 mouse BMDM cells assessed as inhibition of TNFalpha-induced MCP1 […] at 25 uM by Northern blot analysis
[5] = molecular target: MAP kinase p38 (Mus musculus) (UniProt P47811+O08911+Q9WUI1+Q9Z1B7); assay: Inhibition of MAPK p38 in C57BL/6 mouse BMDM cells assessed as inhibition of LPS-induced phosphorylation at 50 uM up to 90 mins by Western blot analysis
[6] = molecular target: T1, Inhibitor of nuclear factor kappa-B kinase subunit beta (Mus musculus); assay: Inhibition of IKKbeta in C57BL/6 mouse BMDM cells assessed as inhibition of LPS-induced RelA phosphorylation at 25 uM after 5 mins by Western blot analysis
Outline: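 C57BL/6 marrow-derived macrophages were cultured in 70% growth medium/30% L929-conditioned medium and refreshed 12-14 h before stimulation. Stimuli were TNF 40 ng/ml or LPS 100 ng/ml, ± compound at 25 μM from a 200x DMSO stock. Western blots tracked IKK, p38, IκBα and phospho-RelA. Results from three independent experiments were quantitated and normalized.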

[7] = molecular target: T2, Interleukin-1 receptor type 1 (Mus musculus) (UniProt P13504); assay: Inhibition of MyD88 recruitment to IL-1R in C57BL/6 mouse BMDM cells assessed as inhibition of IL-1-induced IkappaBalpha phosphorylation up to 90 mins by Western blot analysis
T2 sequence (whole entry): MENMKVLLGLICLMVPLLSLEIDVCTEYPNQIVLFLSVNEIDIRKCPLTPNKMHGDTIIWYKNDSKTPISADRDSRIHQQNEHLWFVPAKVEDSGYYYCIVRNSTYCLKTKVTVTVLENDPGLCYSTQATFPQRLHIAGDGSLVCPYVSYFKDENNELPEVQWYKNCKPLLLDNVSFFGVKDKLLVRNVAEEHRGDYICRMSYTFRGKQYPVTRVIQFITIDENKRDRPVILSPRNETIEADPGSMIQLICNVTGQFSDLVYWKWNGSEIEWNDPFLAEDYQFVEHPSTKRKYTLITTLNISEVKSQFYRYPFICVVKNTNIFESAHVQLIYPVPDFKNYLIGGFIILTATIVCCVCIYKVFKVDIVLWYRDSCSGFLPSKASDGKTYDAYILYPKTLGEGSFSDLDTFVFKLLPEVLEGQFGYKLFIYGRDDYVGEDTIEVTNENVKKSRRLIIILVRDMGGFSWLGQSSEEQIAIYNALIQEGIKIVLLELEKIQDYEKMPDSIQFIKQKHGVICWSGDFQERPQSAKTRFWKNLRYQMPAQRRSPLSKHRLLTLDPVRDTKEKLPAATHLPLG
Outline: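 Bone marrow macrophages from C57BL/6 mice, grown in 70% growth medium (DMEM, 10% FBS) plus 30% L929-conditioned medium and given fresh medium 12-14 h before stimulation. Stimuli: IL-1 40 ng/ml, HKSA ~10^8 cfu/ml, pI:pC 50 μg/ml or CpG 10 μg/ml, ± compound at 10 μM (final) added from a 200x DMSO stock. IκBα and p38 profiled by immunoblot. Three independent experiments, quantitated and normalized.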

Sequence of Toll-like receptor 4 (Homo sapiens) (O00206 whole entry, the tested form may be a part): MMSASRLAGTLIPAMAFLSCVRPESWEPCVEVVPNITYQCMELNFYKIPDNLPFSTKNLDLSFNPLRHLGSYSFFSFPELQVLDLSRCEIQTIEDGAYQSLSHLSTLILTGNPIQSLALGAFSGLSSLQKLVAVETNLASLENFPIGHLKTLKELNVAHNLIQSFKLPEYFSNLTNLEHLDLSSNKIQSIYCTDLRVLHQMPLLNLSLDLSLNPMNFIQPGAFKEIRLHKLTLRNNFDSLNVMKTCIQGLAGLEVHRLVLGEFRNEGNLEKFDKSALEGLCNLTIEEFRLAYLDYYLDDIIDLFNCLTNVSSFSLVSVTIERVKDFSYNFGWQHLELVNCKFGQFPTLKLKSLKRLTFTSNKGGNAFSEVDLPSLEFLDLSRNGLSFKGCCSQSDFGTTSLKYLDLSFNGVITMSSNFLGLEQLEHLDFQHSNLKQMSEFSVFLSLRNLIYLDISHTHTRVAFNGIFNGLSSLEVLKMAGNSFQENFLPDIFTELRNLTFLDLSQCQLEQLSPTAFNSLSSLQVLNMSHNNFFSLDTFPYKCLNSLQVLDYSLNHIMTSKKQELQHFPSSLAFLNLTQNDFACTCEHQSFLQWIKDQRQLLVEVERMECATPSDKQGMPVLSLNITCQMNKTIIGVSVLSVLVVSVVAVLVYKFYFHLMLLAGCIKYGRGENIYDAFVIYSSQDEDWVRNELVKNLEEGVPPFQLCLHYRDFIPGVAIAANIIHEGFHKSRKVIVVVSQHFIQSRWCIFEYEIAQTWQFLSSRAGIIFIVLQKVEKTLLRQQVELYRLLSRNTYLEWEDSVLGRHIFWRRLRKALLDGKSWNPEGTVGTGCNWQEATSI

Row | SMILES | inhibition of IkappaBalpha phosphorylation (active/not active) [1] | inhibition [2] | inhibition [3] | inhibition [4] | inhibition [5] | inhibition [6] | inhibition [7]
1 | O=C(CCCCCN1C(=O)CCC1=O)Oc1ccc2cc(C(C(=O)NCc3ccccc3)N(C(=O)Cc3ccc4c(c3)OCO4)C3CC3)ccc2c1 (centres undefined) | inactive |  |  |  |  |  | 
2 | O=C(CCCCCN1C(=O)C=CC1=O)Oc1ccc2cc(C(C(=O)NCc3ccccc3)N(C(=O)Cc3ccc4c(c3)OCO4)C3CC3)ccc2c1 (centres undefined) | Active | inactive | inactive | inactive | inactive | Active | Active
3 | O=C(CCCCCCCC(=O)ON1C(=O)CCC1=O)Oc1ccc2cc(C(C(=O)NCc3ccccc3)N(C(=O)Cc3ccc4c(c3)OCO4)C3CC3)ccc2c1 (centres undefined) | Active |  |  |  |  |  | 

Source: ChEMBL document CHEMBL2203171, “The use of small molecule probes to study spatially separated stimulus-induced signaling pathways” (Bioorg Med Chem Lett, 2012)
